# Measurements as given in PMC11485011 (Chemical Science, 2024).
# “Also recorded” adds a separate entry of the source. Like-named read-outs stand apart in the source and are kept apart here.
# Assays:
# hCB2R [1] = biological target: T1, hCB2R (Homo sapiens, UniProt P34972); assay: [3H]CP55940 displacement assay, hCB2R CHO membranes; type: binding; conditions: for Ki: Ki hCB2R, [3H]CP55940 displacement, CHO membranes stably expressing hCB2R; for Selectivity, ratio of Ki (CB1R)/Ki (CB2R): hCB2R over hCB1R
# hCB1R = hCB1R (Homo sapiens, UniProt P21554); assay: [3H]CP55940 displacement assay, hCB1R CHO membranes; type: binding
# In short: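 Competitive radioligand binding on membranes from CHO cells stably expressing hCB1R. Test compound displaces radioligand, and Ki is derived from that displacement. Selectivity calculated as Ki(CB1R)/Ki(CB2R). Means of at least three independent experiments, each in duplicate.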
# hCB2R [2] = biological target: T1, hCB2R; assay: TR-FRET kinetic binding characterization on HEK293-hCB2R cell membranes
# [3] = system: primary human macrophages; assay: confocal microscopy of primary human macrophages; type: cell-based; conditions: 0.8 μM, 15 min, endogenous CB2R
# hCB2R-CHO cells [4] = assay: co-staining with LysoTracker, super-resolution confocal microscopy; type: cell-based, human; conditions: 15 min
# In short: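 Live hCB2R-overexpressing CHO cells exposed for 15 min to the fluorescent probe together with LysoTracker as lysosome marker. Imaged by super-resolution confocal microscopy and channels merged to assess overlap. Three independent experiments, with five fields examined each.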
# hCB2R-CHO cells [5] = assay: endocytosis blocking study; type: cell-based, human; conditions: pretreatment 30 min with 0.4 M sucrose and 5 μg mL−1 filipin, probe 10 min
# hCB2R [6] = biological target: T1, hCB2R; assay: HTRF cAMP assay in CHO cells stably expressing hCB2R; type: cell-based; conditions: for Function: hCB2R cAMP assay
# In short: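 Cells stably expressing hCB2R; inhibition of cAMP accumulation read by HTRF. […] Emax expressed as % of the reference full agonist APD371. Means of four or seven independent experiments run in technical replicates.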
# [7] = biological target: hCB2R overexpressing CHO cells (Homo sapiens, UniProt P34972); assay: super-resolution confocal imaging, mean fluorescence intensity of labeled CB2R; type: cell-based; conditions: 0.8 μM probe, 15 min
# In short: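 Live hCB2R-overexpressing CHO cells stained with fluorescent probe plus Hoechst 33342 nuclear counterstain. Cells optically sectioned by confocal laser-scanning microscopy with an Airyscan detector (super-resolution).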
# hCB2R [8] = biological target: T1, hCB2R; type: cell-based; conditions: 5 µM inhibitor, 90 min preincubation; probes 12, 15, 18; hCB2R CHO cells
# hCB2R [9] = biological target: T1, hCB2R; type: cell-based; conditions: 0.014 to 10 μM, live CHO cells hCB2R vs hCB1R and wt
# [10] = normalized to reference full agonist APD371
# [11] = EC50 (column EC50 or IC50), agonists, HTRF cAMP assay, cells stably expressing hCB2R
# [12] = read-out: IC50 (column EC50 or IC50), inverse agonists, HTRF cAMP assay, cells stably expressing hCB2R
# hCB2R overexpressing CHO cells, sequence (P34972 whole entry): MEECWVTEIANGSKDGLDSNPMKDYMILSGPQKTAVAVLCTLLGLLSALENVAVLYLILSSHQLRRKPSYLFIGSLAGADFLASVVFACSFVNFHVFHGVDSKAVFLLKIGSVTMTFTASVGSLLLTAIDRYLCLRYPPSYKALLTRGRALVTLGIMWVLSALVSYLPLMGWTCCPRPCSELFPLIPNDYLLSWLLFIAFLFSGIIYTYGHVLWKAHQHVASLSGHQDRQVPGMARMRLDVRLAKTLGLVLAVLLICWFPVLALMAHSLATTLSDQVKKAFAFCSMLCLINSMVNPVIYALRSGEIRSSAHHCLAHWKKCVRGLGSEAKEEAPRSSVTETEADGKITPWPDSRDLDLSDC
# T1 sequence (P34972 whole entry): as above
# hCB1R, sequence (P21554 whole entry): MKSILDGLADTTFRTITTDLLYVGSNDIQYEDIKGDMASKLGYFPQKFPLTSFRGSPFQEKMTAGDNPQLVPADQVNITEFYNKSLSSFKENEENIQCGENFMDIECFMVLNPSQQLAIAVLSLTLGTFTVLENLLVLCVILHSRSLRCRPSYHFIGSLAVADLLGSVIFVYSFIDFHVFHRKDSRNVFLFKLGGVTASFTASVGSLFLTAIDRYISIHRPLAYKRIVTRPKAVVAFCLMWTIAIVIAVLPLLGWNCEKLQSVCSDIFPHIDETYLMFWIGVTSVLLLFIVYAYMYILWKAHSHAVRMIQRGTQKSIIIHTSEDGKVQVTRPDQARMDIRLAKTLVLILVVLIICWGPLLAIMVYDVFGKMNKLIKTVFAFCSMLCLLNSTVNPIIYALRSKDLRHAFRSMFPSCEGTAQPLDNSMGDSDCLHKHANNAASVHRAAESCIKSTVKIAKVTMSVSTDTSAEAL
Compound,Ki (hCB2R [1]) [nM],Ki (hCB1R) [nM],Function (hCB2R [6]),"Selectivity, ratio of Ki (CB1R)/Ki (CB2R) (hCB2R [1])",Emax (hCB2R [6]; CHO) [%],further results
"CCC(CC)(NC(=O)c1ccc(N2CC(OC)C2)c(OC[C@H]2C[C@@H]2CO)n1)C(=O)NCCOCCOCCOCCNC(=O)OC(C)(C)C [Compound 11c, TERT-BUTYL (3,3-DIETHYL-1-(6-(((1S,2S)-2-(HYDROXYMETHYL)CYCLOPROPYL)METHOXY)-5-(3-METHOXYAZETIDIN-1-YL)PYRIDIN-2-YL)-1,4-DIOXO-8,11,14-TRIOXA-2,5-DIAZAHEXADECAN-16-YL)CARBAMATE]",> 10000,> 10000,,,,
"N-(1-(3',6'-BIS(DIMETHYLAMINO)-3-OXO-3H-SPIRO[ISOBENZOFURAN-1,9'-XANTHEN]-5/6-YL)-13-ETHYL-1,12-DIOXO-5,8-DIOXA-2,11-DIAZAPENTADECAN-13-YL)-5-CYCLOPROPYL-6-(4-FLUOROBENZYL)PICOLINAMIDE [Compound 12]",,,partial agonism; also recorded: Partial agonist,,,"kinetic binding characterization (hCB2R [2]): fast association and appropriate residence time; distribution pattern in human macrophages [3]: widely distributed within the cell; co-localization with LysoTracker (hCB2R-CHO cells [4]): partial overlap but no clear co-localization; reduction of intracellular staining by endocytosis blockers (hCB2R-CHO cells [5]): 70%; Emax (hCB2R [6]; [10]): 80%; EC50 (hCB2R [6]; read-out: EC50 (column EC50 or IC50), agonists, HTRF cAMP assay, cells stably expressing hCB2R): 82 nM; MFI of labeled CB2R in intracellular compartments [7]: 2575 ± 100 MFI; plasma membrane labelling intensity (MFI) of labeled CB2R [7]: 2090 ± 175 MFI"
"CCC(CC)(NC(=O)c1ccc(C2CC2)c(Cc2ccc(F)cc2)n1)C(=O)NCCOCCOCCNC(=O)OC(C)(C)C [Compound 10b, TERT-BUTYL (1-(5-CYCLOPROPYL-6-(4-FLUOROBENZYL)PYRIDIN-2-YL)-3,3-DIETHYL-1,4-DIOXO-8,11-DIOXA-2,5-DIAZATRIDECAN-13-YL)CARBAMATE]",6,466,partial agonist,78,83,EC50 (hCB2R [6]; [11]): 49 nM
"CCC(CC)(NC(=O)c1ccc(N2CC(OC)C2)c(OC[C@H]2C[C@@H]2CO)n1)C(=O)NCCOCCOCCNC(=O)c1ccc2c(c1)C1(OC2=O)c2ccc(N(C)C)cc2[Si](C)(C)c2cc(N(C)C)ccc21 [Compound 17, N-(1-(3,7-BIS(DIMETHYLAMINO)-5,5-DIMETHYL-3'-OXO-3'H,5H-SPIRO[DIBENZO[B,E]SILINE-10,1'-ISOBENZOFURAN]-6'-YL)-13-ETHYL-1,12-DIOXO-5,8-DIOXA-2,11-DIAZAPENTADECAN-13-YL)-6-(((1S,2S)-2-(HYDROXYMETHYL)CYCLOPROPYL)METHOXY)-5-(3-METHOXYAZETIDIN-1-YL)PICOLINAMIDE]",,,Inverse agonist,,-29,IC50 (hCB2R [6]): 129 nM
"CCC(CC)(NC(=O)c1ccc(C2CC2)c(Cc2ccc(F)cc2)n1)C(=O)NCCOCCOCCOCCOCCNC(=O)OC(C)(C)C [Compound 10d, TERT-BUTYL (1-(5-CYCLOPROPYL-6-(4-FLUOROBENZYL)PYRIDIN-2-YL)-3,3-DIETHYL-1,4-DIOXO-8,11,14,17-TETRAOXA-2,5-DIAZANONADECAN-19-YL)CARBAMATE]",144,1470,,10,,
"CCC(CC)(NC(=O)c1ccc(N2CC(OC)C2)c(OC[C@H]2C[C@@H]2CO)n1)C(=O)NCCOCCOCCNC(=O)OC(C)(C)C [Compound 11b, TERT-BUTYL (3,3-DIETHYL-1-(6-(((1S,2S)-2-(HYDROXYMETHYL)CYCLOPROPYL)METHOXY)-5-(3-METHOXYAZETIDIN-1-YL)PYRIDIN-2-YL)-1,4-DIOXO-8,11-DIOXA-2,5-DIAZATRIDECAN-13-YL)CARBAMATE]",106,> 10000,Inverse agonist,>94,-63,IC50 (hCB2R [6]): 88 nM
"CCC(CC)(NC(=O)c1ccc(C2CC2)c(Cc2ccc(F)cc2)n1)C(=O)NCCOCCOCCOCCNC(=O)OC(C)(C)C [Compound 10c, TERT-BUTYL (1-(5-CYCLOPROPYL-6-(4-FLUOROBENZYL)PYRIDIN-2-YL)-3,3-DIETHYL-1,4-DIOXO-8,11,14-TRIOXA-2,5-DIAZAHEXADECAN-16-YL)CARBAMATE]",63,748,,12,,
"CCC(CC)(NC(=O)c1ccc(C2CC2)c(Cc2ccc(F)cc2)n1)C(=O)NCCOCCNC(=O)OC(C)(C)C [Compound 10a, TERT-BUTYL (2-(2-(2-(5-CYCLOPROPYL-6-(4-FLUOROBENZYL)PICOLINAMIDO)-2-ETHYLBUTANAMIDO)ETHOXY)ETHYL)CARBAMATE]",28,836,,30,,
CC(C)(C)c1nc(N2CC[C@H](O)C2)c2nnn(Cc3nnnn3C3CC3)c2n1 [RO6871304],,,,,,blocking of fluorescent probe staining (hCB2R [8]): completely blocked the staining
"CCC(CC)(NC(=O)c1ccc(N2CC(OC)C2)c(OC[C@H]2C[C@@H]2CO)n1)C(=O)NCCOCCNC(=O)OC(C)(C)C [Compound 11a, TERT-BUTYL (2-(2-(2-ETHYL-2-(6-(((1S,2S)-2-(HYDROXYMETHYL)CYCLOPROPYL)METHOXY)-5-(3-METHOXYAZETIDIN-1-YL)PICOLINAMIDO)BUTANAMIDO)ETHOXY)ETHYL)CARBAMATE]",2060,> 10000,,>4,,
"CCC(CC)(NC(=O)c1ccc(C2CC2)c(Cc2ccc(F)cc2)n1)C(=O)NCCOCCOCCNC(=O)c1ccc2c(c1)C(=O)OC21c2ccc(N)c(S(=O)(=O)O)c2Oc2c1ccc(N)c2S(=O)(=O)O [Compound 14, 3',6'-DIAMINO-5-((1-(5-CYCLOPROPYL-6-(4-FLUOROBENZYL)PYRIDIN-2-YL)-3,3-DIETHYL-1,4-DIOXO-8,11-DIOXA-2,5-DIAZATRIDECAN-13-YL)CARBAMOYL)-3-OXO-3H-SPIRO[ISOBENZOFURAN-1,9'-XANTHENE]-4',5'-DISULFONIC ACID]",,,partial agonism; also recorded: Partial agonist,,79,selectivity and specificity for hCB2R in flow cytometry (hCB2R [9]): high selectivity even at very high concentrations; EC50 (hCB2R [6]; [11]): 77 nM
"3',6'-DIAMINO-5/6-((3,3-DIETHYL-1-(6-(((1S,2S)-2-(HYDROXYMETHYL)CYCLOPROPYL)METHOXY)-5-(3-METHOXYAZETIDIN-1-YL)PYRIDIN-2-YL)-1,4-DIOXO-8,11-DIOXA-2,5-DIAZATRIDECAN-13-YL)CARBAMOYL)-3-OXO-3H-SPIRO[ISOBENZOFURAN-1,9'-XANTHENE]-4',5'-DISULFONIC ACID [Compound 18]",,,Inverse agonist,,,selectivity and specificity for hCB2R in flow cytometry (hCB2R [9]): high selectivity even at very high concentrations; Emax (hCB2R [6]; [10]): −26%; IC50 (hCB2R [6]; [12]): 262 nM
"N-(1-(3',6'-BIS(DIMETHYLAMINO)-3-OXO-3H-SPIRO[ISOBENZOFURAN-1,9'-XANTHEN]-5/6-YL)-13-ETHYL-1,12-DIOXO-5,8-DIOXA-2,11-DIAZAPENTADECAN-13-YL)-6-(((1S,2S)-2-(HYDROXYMETHYL)CYCLOPROPYL)METHOXY)-5-(3-METHOXYAZETIDIN-1-YL)PICOLINAMIDE [Compound 16]",,,Inverse agonist,,,kinetic binding characterization (hCB2R [2]): fast association and appropriate residence time; distribution pattern in human macrophages [3]: mainly localized on cellular membranes and partially in perinuclear dots; co-localization with LysoTracker (hCB2R-CHO cells [4]): clear co-localization pattern; reduction of intracellular staining by endocytosis blockers (hCB2R-CHO cells [5]): without affecting; Emax (hCB2R [6]; [10]): −29%; IC50 (hCB2R [6]; [12]): 114 nM; MFI of labeled CB2R in intracellular compartments [7]: 340 ± 13 MFI; plasma membrane labelling intensity (MFI) of labeled CB2R [7]: 350 ± 4 MFI
"CCC(CC)(NC(=O)c1ccc(C2CC2)c(Cc2ccc(F)cc2)n1)C(=O)NCCOCCOCCNC(=O)c1ccc2c(c1)C1(OC2=O)c2ccc(N(C)C)cc2[Si](C)(C)c2cc(N(C)C)ccc21 [Compound 13, N-(1-(3,7-BIS(DIMETHYLAMINO)-5,5-DIMETHYL-3'-OXO-3'H,5H-SPIRO[DIBENZO[B,E]SILINE-10,1'-ISOBENZOFURAN]-6'-YL)-13-ETHYL-1,12-DIOXO-5,8-DIOXA-2,11-DIAZAPENTADECAN-13-YL)-5-CYCLOPROPYL-6-(4-FLUOROBENZYL)PICOLINAMIDE]",,,full agonism; also recorded: Full agonist,,127,EC50 (hCB2R [6]; [11]): 528 nM
